For assay [1], the target named is T1, Cannabinoid receptor 2 (Homo sapiens, UniProt P34972). Kind of assay: Induction of human CB2 receptor internalization expressed in HEK293 cells at 10 uM relative to CP55940. The assay is classed as cell-based. In a few lines: (§1)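 Cells stably expressing human CB1 or human CB2 receptors, exposed to test compound alone. […] Mean of two determinations.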
Assay [2] concerns the target Cannabinoid receptor 1 (Homo sapiens) (UniProt P21554). In words: Induction of human CB1 receptor internalization expressed in HEK293 cells at 10 uM relative to CP55940. The assay is classed as cell-based. The method, boiled down:
as §1

For assay [3], the target named is T1, Cannabinoid receptor 2. In words: Partial agonist activity at human recombinant CB2 receptor expressed in CHO cells after 1 hr by [35S]GTPgammaS binding assay relative to CP55940. The class given is functional, cell-based. In a few lines: (§2)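 Membranes from CHO cells expressing hCB1 or hCB2, preincubated at least 15 min on ice with 30 μM GDP solution. GTP-γ-[35S] with WGA-PVT SPA beads. Eight concentrations, 0.001–10 μM, in duplicate. Incubated 1 h at room temperature, centrifuged, then a further 1 h before counting. […] Mean of two determinations.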

Assay [4] deals with Cannabinoid receptor 1 (Homo sapiens) (UniProt P21554). In words: Agonist activity at human recombinant CB1 receptor expressed in CHO cells after 1 hr by [35S]GTPgammaS binding assay relative to CP55940. The class given is functional, cell-based. In a few lines:
as §2

Assay [5] addresses T1, Cannabinoid receptor 2. Kind of assay: Displacement of [3H]-CP55940 from human CB2 receptor expressed in HEK293 cells after 1.5 hrs by microbeta liquid scintillation counting analysis. The assay is classed as cell-based. The settings on record: read-out: Ki. In a few lines:
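Membranes from rat brain homogenate (CB1) or HEK293 cells expressing human CB2. GF/B filtration, then scintillation counting. IC50 by three-parameter logistic fit, Ki by Cheng-Prusoff. Three experiments in triplicate.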

For another assay, the target named is Cannabinoid receptor 1 (Rattus norvegicus, UniProt P20272). In words: Displacement of [3H]-CP55940 from CB1 receptor in rat brain homogenate after 1.5 hrs by microbeta liquid scintillation counting analysis. The assay is classed as tissue-based. The settings on record: read-out: Ki. The method, boiled down:
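Membranes from rat brain homogenate (CB1) or HEK293 cells expressing human CB2. […] GF/B filtration, then scintillation counting. […] IC50 by three-parameter logistic fit, Ki by Cheng-Prusoff. Three experiments in triplicate.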

A short description of assay [6]: Selectivity ratio of Ki for rat CB1 receptor to Ki for human CB2 receptor.
In assay [7] the target is T1, Cannabinoid receptor 2. In words: Reduction of CP55940-induced human CB2 receptor internalization expressed in HEK293 cells at 3 uM relative to control. The class given is cell-based. Further details: scale not given: the % may be the effect or the level left.
Assay [8] deals with T1, Cannabinoid receptor 2. Kind of assay: Agonist activity at human recombinant CB2 receptor expressed in CHO cells after 1 hr by [35S]GTPgammaS binding assay. The class given is functional, cell-based.
Assay [9] deals with T1, Cannabinoid receptor 2. Kind of assay: Agonist activity at human recombinant CB2 receptor expressed in CHO cells after 1 hr by [35S]GTPgammaS binding assay relative to CP55940. The class given is functional, cell-based. In a few lines:
as §2

The subject of another assay is Rattus norvegicus. Kind of assay: Antiallodynic activity in ip dosed Sprague-Dawley rat spinal nerve ligation model of neuropathic pain assessed as reduction of tactile allodynia. The assay is classed as functional, organism-based. In a few lines: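 Male Sprague Dawley rats, 120–150 g. Left L5/L6 spinal nerves ligated under isoflurane; tested three weeks later. Single i.p. bolus, 5–20 mg/kg, in 30% hydroxypropyl-β-cyclodextrin in PBS, prepared within 1 h before injection. Paw withdrawal threshold by von Frey filaments, 50% threshold by up-down method. Seven rats per group. Repeated-measures ANOVA with Dunnett's test vs time 0.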

Assay [10] addresses T1, Cannabinoid receptor 2. In words: Agonist activity at human recombinant […] receptor expressed in CHO cells at 1 uM after 1 hr by [35S]GTPgammaS binding assay. The assay is classed as functional, cell-based.
Assay [11] has as its target T1, Cannabinoid receptor 2. In words: Antagonist activity at human recombinant […] receptor expressed in CHO cells at 1 uM after 1 hr by [35S]GTPgammaS binding assay. The class given is functional, cell-based.
Assay [12] concerns the target T1, Cannabinoid receptor 2. Kind of assay: Inverse agonist activity at human recombinant CB2 receptor expressed in CHO cells after 1 hr by [35S]GTPgammaS binding assay relative to CP55940. The assay is classed as functional, cell-based. The method, boiled down: as §2
The target in assay [13] is Cannabinoid receptor 1 (Homo sapiens) (UniProt P21554). In words: Partial agonist activity at human recombinant CB1 receptor expressed in CHO cells after 1 hr by [35S]GTPgammaS binding assay relative to CP55940. The class given is functional, cell-based. In a few lines:
as §2

Calls of active or inactive are those of the source. Some results are limits rather than exact numbers.

Chain of Cannabinoid receptor 1 (Homo sapiens) (P21554 whole entry): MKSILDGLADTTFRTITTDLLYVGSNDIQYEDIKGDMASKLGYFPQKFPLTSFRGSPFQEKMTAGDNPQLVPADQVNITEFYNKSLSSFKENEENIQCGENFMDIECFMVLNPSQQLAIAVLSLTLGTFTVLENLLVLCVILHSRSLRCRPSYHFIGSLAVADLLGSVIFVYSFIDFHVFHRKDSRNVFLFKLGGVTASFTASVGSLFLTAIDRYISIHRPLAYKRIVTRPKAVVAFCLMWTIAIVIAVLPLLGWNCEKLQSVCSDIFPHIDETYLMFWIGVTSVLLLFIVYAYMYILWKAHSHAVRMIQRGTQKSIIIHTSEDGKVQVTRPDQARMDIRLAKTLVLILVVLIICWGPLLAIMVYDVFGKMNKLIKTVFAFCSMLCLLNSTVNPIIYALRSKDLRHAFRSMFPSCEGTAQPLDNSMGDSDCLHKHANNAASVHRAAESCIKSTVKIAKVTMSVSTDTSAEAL
Chain of Cannabinoid receptor 1 (P20272 whole entry): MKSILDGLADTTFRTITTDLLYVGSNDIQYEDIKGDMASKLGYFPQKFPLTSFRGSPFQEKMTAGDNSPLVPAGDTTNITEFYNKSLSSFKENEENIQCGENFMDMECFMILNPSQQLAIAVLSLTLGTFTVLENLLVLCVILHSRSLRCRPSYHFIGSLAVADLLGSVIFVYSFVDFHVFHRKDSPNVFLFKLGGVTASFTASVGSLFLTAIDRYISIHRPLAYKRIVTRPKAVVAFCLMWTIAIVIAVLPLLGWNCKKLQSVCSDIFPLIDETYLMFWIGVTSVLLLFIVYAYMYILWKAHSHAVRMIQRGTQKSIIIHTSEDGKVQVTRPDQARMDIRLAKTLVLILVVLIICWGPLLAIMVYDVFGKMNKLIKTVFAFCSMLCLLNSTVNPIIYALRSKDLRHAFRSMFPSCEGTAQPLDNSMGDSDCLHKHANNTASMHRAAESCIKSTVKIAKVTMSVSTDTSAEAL
T1 sequence (P34972 whole entry): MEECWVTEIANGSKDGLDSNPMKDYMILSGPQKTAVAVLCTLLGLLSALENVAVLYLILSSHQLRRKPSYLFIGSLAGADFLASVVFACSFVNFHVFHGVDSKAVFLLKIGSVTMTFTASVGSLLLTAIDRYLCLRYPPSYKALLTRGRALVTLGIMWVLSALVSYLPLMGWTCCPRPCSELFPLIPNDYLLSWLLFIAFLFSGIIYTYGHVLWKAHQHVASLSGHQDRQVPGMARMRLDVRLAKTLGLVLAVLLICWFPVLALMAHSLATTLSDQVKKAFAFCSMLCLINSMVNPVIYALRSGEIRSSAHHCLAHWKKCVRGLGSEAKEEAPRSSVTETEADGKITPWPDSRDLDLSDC

Consider `CCCCCn1c2ccccc2c2cc(C(=O)N3CCCCC3)ccc21`, for which the results for the Activity (at Cannabinoid receptor 2 [1]; in assay [2]) were 118% and 140%, respectively. Also, the Emax at Cannabinoid receptor 2 [3] worked out at 30.8%; in assay [4], 73.6%. In addition, the Ki amounted to 73 nM at Cannabinoid receptor 2 [5] and 77 nM on Cannabinoid receptor 1. In assay [6], the Ratio Ki was found to be 1.05.
Turning to `CCCCCn1c2ccccc2c2cc(C(=O)c3ccccc3)ccc21`, the Activity on Cannabinoid receptor 2 [7] is > 50%; at Cannabinoid receptor 2 [1], 39.3%; in assay [2], 77%. For the same compound, the Ki on Cannabinoid receptor 2 [5] turned out to be 101 nM; on Cannabinoid receptor 1, 291 nM. The Ratio Ki in assay [6] came to 2.88.
Regarding `CS(=O)(=O)NCCCn1c2ccccc2c2cc(C(=O)N3CCCCC3)ccc21`, on Cannabinoid receptor 2 [8], the 50% effective concentration (EC50) amounted to 7.3 nM. At Cannabinoid receptor 2 [9], the Emax is 59.6%. For the same compound, the Activity result in the assay on Rattus norvegicus is “Dose-dependent effect”; on Cannabinoid receptor 2 [1], 116%; in assay [2], 54.1%. Further, the outcome at Cannabinoid receptor 2 [10] and on Cannabinoid receptor 2 [11] was inactive. In addition, the Ki at Cannabinoid receptor 2 [5] was determined as 62 nM; at Cannabinoid receptor 1, 1470 nM. Further, the Ratio Ki in assay [6] amounted to 23.7.
For the compound `CCCCCn1c2ccc(C(=O)N3CCCCC3)cc2c2ccc(OC)cc21`, the Emax on Cannabinoid receptor 2 [12] was -76.4%; in assay [13] it was 30.4%. For the same compound, the outcome at Cannabinoid receptor 2 [7] was Active. Also, the Activity was -1.1% on Cannabinoid receptor 2 [1] and 33.4% in assay [2]. Besides, the Ratio Ki in [6] was determined as 1.71.
Take `CCCCCn1c2ccccc2c2cc(C(=O)NCC(C)(C)C)ncc21`: the Activity at Cannabinoid receptor 2 [7] is > 50%; on Cannabinoid receptor 2 [1] it was 0.1%; in [2] it was 34.7%. Also, the inhibition constant (Ki) at Cannabinoid receptor 2 [5] was found to be 26.5 nM; at Cannabinoid receptor 1 it was 43.6 nM. In addition, the Ratio Ki in [6] was determined as 1.65.

The values above are taken from ChEMBL document CHEMBL2440006, “Mastering tricyclic ring systems for desirable functional cannabinoid activity” (Eur J Med Chem, 2013).
